In ChEMBL document CHEMBL4014264, “Benzoyltyramine Alkaloids Atalantums A-G from the Peels of Atalantia monophylla and Their Cytotoxicity against Cholangiocarcinoma Cell Lines” (J Nat Prod, 2017):

Tests used:
[1] = Cytotoxicity against human KKU-M214 cells assessed as reduction in cell viability after 72 hrs by SRB assay; assay type: functional, cell-based; conditions: KKU-M214, 72 h
Summary of the method: (§1)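 Cholangiocarcinoma cells seeded at (1−2) × 10^4 cells/well, grown 24 h at 37 °C, then dosed in triplicate to final 0.025−20 μg/well, with 0.1% DMSO solvent control. Starting plates read after 1 h, treated plates after 72 h, by SRB. Viability % = (OD treated day 3 − OD start)/(OD control day 3 − OD start) × 100. IC50 taken from dose–response curves.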

[2] = Cytotoxicity against human KKU-M213 cells assessed as reduction in cell viability after 72 hrs by SRB assay; assay type: functional, cell-based; conditions: KKU-M213, 72 h; summary of the method: as §1
[3] = Cytotoxicity against human KKU-M156 cells assessed as reduction in cell viability after 72 hrs by SRB assay; assay type: functional, cell-based; conditions: KKU-M156, 72 h; summary of the method: as §1
[4] = Potency index, ratio of ellipticine IC50 to compound IC50 for human KKU-M156 cells; assay type: functional

Structure (SMILES)	IC50 [1] [µM]	IC50 [2] [µM]	IC50 [3] [µM]	Ratio IC50 [4]
CCCCCCCCCCCCCCCC(=O)OC(CC1OC1(C)C)/C(C)=C/COc1ccc(CCNC(=O)c2ccccc2)cc1 (stereo unspecified)	14.9	2.71	21	
C/C(=C\COc1ccc(CCNC(=O)c2ccccc2)cc1)C(O)CC(O)C(C)(C)O (stereo unspecified)	11.1	25.8	26.8	
CC(=O)OC(CC1OC1(C)C)/C(C)=C/COc1ccc(CCNC(=O)c2ccccc2)cc1 (stereo unspecified)	31.5	11.1	29.1	
CC(=O)OC(CC(O)C(C)(C)O)/C(C)=C/COc1ccc(CCNC(=O)c2ccccc2)cc1 (stereo unspecified)	44.5	28.8	49.7	
CCCCCCCCCCCCCCCC(=O)OC(CC(OC(C)=O)C(C)(C)O)/C(C)=C/COc1ccc(CCNC(=O)c2ccccc2)cc1 (racemic)	3.06	34.8	22	
CCCCCCCCCCCCCCCC(=O)OC(C)(C)C(O)CC(O)/C(C)=C/COc1ccc(CCNC(=O)c2ccccc2)cc1 (racemic)	20.5	16.1	31.5	
CCCCCCCCCCCCCC(=O)OC(CC(OC(C)=O)C(C)(C)O)/C(C)=C/COc1ccc(CCNC(=O)c2ccccc2)cc1 (racemic)	24	2.36	24.5	
CCCCCCCCCCCCCCCC(=O)OC(CC(O)C(C)(C)O)/C(C)=C/COc1ccc(CCNC(=O)c2ccccc2)cc1 (racemic)	27.4	5.63	2.8	
C/C(=C\COc1ccc(CCNC(=O)c2ccccc2)cc1)C1CC(O)C(C)(C)O1 (racemic)	7.37	12.2	21.5	
CCCCCCCCCCCCCCCCCC(=O)OC(CC(OC(C)=O)C(C)(C)O)/C(C)=C/COc1ccc(CCNC(=O)c2ccccc2)cc1 (racemic)	12.4	29.1	24	
CCCCCCCCCCCCCCCC(=O)OC(CC(O)/C(C)=C/COc1ccc(CCNC(=O)c2ccccc2)cc1)C(C)(C)O (racemic)	8.44	23.5	1.97	4.7
Cc1c2ccncc2c(C)c2c1[nH]c1ccccc12 [ELLIPTECINE]		6.58		
O=c1[nH]cc(F)c(=O)[nH]1 [FLUOROURACIL]	3.76			
